Results: ChEMBL document CHEMBL1125890, “Synthesis, calcium-channel-blocking activity, and antihypertensive activity of 4-(diarylmethyl)-1-[3-(aryloxy)propyl]piperidines and structurally related compounds” (J Med Chem, 1991)

What was measured:
[1] = species: Oryctolagus cuniculus; test: Calcium channel-blocking activity by determined by ability to antagonize calcium-induced contractions of isolated rabbit aortic strips; type: functional; conditions: Aorta, read-out: pA2 (converted)
Summary of the method: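 Rabbit aortic strips were bathed in turn in CaCl2-containing buffer, CaCl2-free buffer, then depolarizing (KCl) CaCl2-free buffer. Cumulative CaCl2 addition induced contractions, recorded with force-displacement transducers. Responses were compared without and with 1–100 nM test compound. pA2 was calculated by the Van Rossum method from at least three tissues.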

[2] = system: Rattus norvegicus; test: Antihypertensive activity expressed as change in mean arterial blood pressure (MABP) in spontaneously hypertensive rats (SHR), at 3-6h after 30 mg/kg oral administration; type: functional, Artery
Summary of the method: (§1)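 Adult male SHR, catheter implanted in carotid artery or abdominal aorta under anesthesia at least 24 h before dosing. Baseline pressure recorded 1-1.5 h. Compound given orally at 30 mg/kg as solution or suspension in 0.5% Tween 80/distilled H2O (v/v) or other vehicle. MABP read at 0.5, 1, 1.5, 2, 3, 4, 5 and 6 h. Average percent change from predose calculated per period. Paired one-tailed t test, p < 0.05. n = 3-6 rats unless noted.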

[3] = system: Rattus norvegicus; test: Antihypertensive activity expressed as change in mean arterial blood pressure (MABP) in spontaneously hypertensive rats (SHR),at 0.5-2h after 30 mg/kg oral administration; type: functional, Artery; summary of the method: as §1

| SMILES | Kb [1] | Change [2] | Change [3] |
| --- | --- | --- | --- |
| COc1cc(C(C)=O)ccc1OCCCN1CCC(Cc2ccc(F)cc2)CC1 | 20 nM | -4% | -7% |
| COc1cc(C(C)=O)ccc1OCCCN1CCC(C(c2ccc(F)cc2)c2ccccn2)CC1 (configuration not stated) | 158 nM | 3% | -3% |
| N#Cc1ccc(OCCCN2CCC(C(c3ccc(F)cc3)c3ccc(F)cc3)CC2)cc1 | 5.01 nM | -11% | 8% |
| COc1cc(C(C)=O)ccc1OCCCN1CCC(C(c2ccc(Cl)cc2)c2ccc(Cl)cc2)CC1 | 2.51 nM | -9% | -3% |
| COc1cc(C(C)=O)ccc1OCCCN1CCC(C(C#N)(c2ccc(F)cc2)c2ccc(F)cc2)C1 (configuration not stated) | 6.31 nM | 1% | -2% |
| COc1cc(C(C)O)ccc1OCCCN1CCC(C(c2ccc(F)cc2)c2ccc(F)cc2)CC1 (configuration not stated) | 10 nM | -9% | -14% |
| Fc1ccc(C(c2ccc(F)cc2)C2CCN(CCCOc3cccc4ccccc34)CC2)cc1 | 5.01 nM | -7% | -6% |
| COc1cc(C(C)=O)ccc1OCCCN1CCC(C(O)(c2ccc(F)cc2)c2ccc(F)cc2)CC1 | 10 nM | -9% | -5% |
| CC(C)(C)c1ccc(OCCCN2CCC(C(c3ccc(F)cc3)c3ccc(F)cc3)CC2)cc1 | 1 nM | -10% | -15% |
| Cc1cccc(C)c1NC(=O)CN1CCN(CCCC(c2ccc(F)cc2)c2ccc(F)cc2)CC1 [LIDOFLAZINE] | 31.6 nM | -9% | -9% |
| COc1cc(C(C)=O)ccc1OCCCN1CCCC(C(C#N)(c2ccc(F)cc2)c2ccc(F)cc2)C1 (configuration not stated) | 7.94 nM | 9% | 5% |
| COc1cc(C(C)=O)ccc1OCCCN1CCC(C(c2ccc(F)cc2)c2ccc(F)c(F)c2)CC1 (configuration not stated) | 1.26 nM | -30% | -27% |
| COc1cc(C(C)=O)ccc1OCCCN1CCC(C(c2ccc(F)c(F)c2)c2ccc(F)c(F)c2)CC1 | 2.51 nM | -35% | -28% |
| COc1ccc(OCCCN2CCC(C(c3ccc(F)cc3)c3ccc(F)cc3)CC2)cc1 | 2.51 nM | -3% | -2% |
| COc1cc(C(=O)O)ccc1OCCCN1CCC(C(c2ccc(F)cc2)c2ccc(F)cc2)CC1 | 79.4 nM | 0% | 9% |
| COc1cc(C(C)=O)ccc1OCCCN1CCC(C(c2ccc(F)cc2)C2CCCCC2)CC1 (configuration not stated) | 5.01 nM | -6% | 3% |
| CC(=O)c1ccc(OCCCN2CCC(C(c3ccc(F)cc3)c3ccc(F)cc3)CC2)cc1 | 2.51 nM | 0% | -1% |
| COc1cc(C(C)=O)ccc1OCCCN1CCCC(CC(C#N)(c2ccc(F)cc2)c2ccc(F)cc2)C1 (configuration not stated) | 12.6 nM | -5% | 2% |
| COc1ccc(CCN(C)CCCC(C#N)(c2ccc(OC)c(OC)c2)C(C)C)cc1OC (configuration not stated) [VERAPAMIL] | 10 nM | -22% | -19% |
| COc1ccc([C@@H]2Sc3ccccc3N(CCN(C)C)C(=O)[C@@H]2OC(C)=O)cc1 [DILTIAZEM] | 20 nM | -13% | -14% |
| COc1cc(C(C)=O)ccc1OCCCN1CCC(C(C(N)=O)(c2ccc(F)cc2)c2ccc(F)cc2)CC1 | 25.1 nM | 5% | 3% |
| COc1cc(C(C)=O)ccc1OCCCN1CCC(C(C#N)(c2ccc(F)cc2)c2ccc(F)cc2)CC1 | 2 nM | -26% | -17% |
| COc1cc(C(C)=O)ccc1OCCCCCN1CCC(C(c2ccc(F)cc2)c2ccc(F)cc2)CC1 | 3.16 nM | -13% | -5% |
| Fc1ccc(C(c2ccc(F)cc2)C2CCN(CCCOc3ccc(Cl)cc3)CC2)cc1 | 2 nM | -25% | -15% |
| COc1cc(C(C)=O)ccc1OCCCN1CCC(C(c2ccccc2)c2ccccc2)CC1 | 6.31 nM | -12% | -20% |
| COc1cc(C(C)=O)ccc1OCCCN1CCC(C(c2ccccc2)c2ccc(F)cc2)CC1 (configuration not stated) | 6.31 nM | -12% | -8% |
| NC(=O)c1ccc(OCCCN2CCC(C(c3ccc(F)cc3)c3ccc(F)cc3)CC2)cc1 | 31.6 nM | -8% | -3% |
| COc1cc(C(C)=O)ccc1OCCCN1CCC(CC(c2ccc(F)cc2)c2ccc(F)cc2)CC1 | 3.16 nM | -10% | -13% |
| COc1cc(C(C)=O)ccc1OCCCN1CCC(C(c2ccc(F)cc2F)c2ccc(F)cc2F)CC1 | 15.8 nM | -16% | -12% |
